In ChEMBL document CHEMBL5705892, “MK-2206, an allosteric Akt inhibitor, enhances antitumor efficacy by standard chemotherapeutic agents or molecular targeted drugs in vitro and in vivo” (Mol Cancer Ther, 2010):
The source made the active and inactive calls. The rule behind the calls is not given here.

Experiments:
[1] = tested on: NCI-H292; assay: Antitumor activity against human NCI-H292 cells xenografted in CD-1 mouse assessed as tumor growth suppression at 120 mg/kg, po administered 3 times per week for 2 weeks starting 2 hrs post-erlotinib treatment and measured twice a week during compound dosing by caliper method; format: functional, organism-based
Outline: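 Female CD1-nude mice carried s.c. NCI-H292 cells in Matrigel/PBS and were randomized at 0.2 cm³, n = 5. […] MK-2206 (30% Captisol) was given 2 h later at 120 mg/kg po on days 0, 2, 4, 7, 9, 11, or at 360 mg/kg on days 0 and 7. Control received vehicle. Caliper volume twice weekly.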

[2] = tested on: NCI-N87; assay: Synergistic antiproliferative activity against human NCI-N87 cells assessed as combination index at ED75 measured after 96 hrs in presence of lapatinib by celltiter-glo assay; format: functional
[3] = tested on: HCC70; assay: Synergistic antiproliferative activity against lapatinib pretreated human HCC70 cells assessed as combination index at ED75 measured after 72 hrs by celltiter-glo assay; format: functional
[4] = tested on: MCF7; assay: Synergistic antiproliferative activity against human MCF7 cells assessed as combination index at ED50 measured after 72 hrs in presence of docetaxel by celltiter-glo assay; format: functional
Outline: (§1)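 Cells grown in RPMI 1640 with 10% heat-inactivated FBS at 37°C, 5% CO₂. Seeded at 2 to 3 × 10³ per well; drugs added 24 h later. […] Viability read as cellular ATP by CellTiter-Glo. CI calculated by Chou–Talalay from median-effect plots at ED50, ED75 and ED90.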

[5] = target: RAC-alpha serine/threonine-protein kinase (Homo sapiens) (UniProt P31749); assay: Inhibition of AKT phosphorylation at S473 residue in human HCC70 cells at 1 umol/L measured after 3 to 24 hrs by Western blot analysis; format: cell-based; details: dose 1.0 µmol/L, time 3-24 hrs
Outline: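 HCC70 cells at ~70% confluence were exposed to 10 µmol/L lapatinib, 1 µmol/L MK-2206, or both, for 0, 3, 6, 12 or 24 h. Lysates were prepared in Triton X-100/Tris buffer (pH 7.5) with protease and phosphatase inhibitors. Immunoblots after SDS-PAGE and nitrocellulose transfer were probed for pAkt and pS6.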

[6] = Toxicity in human NCI-H292 cells xenografted CD-1 mouse assessed as weight loss at 360 mg/kg, po administered once a week for 2 weeks starting 2 hrs post-erlotinib treatment and measured on day 16; format: organism-based; details: in vivo, 384 h, time 16 day
Outline: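 Female CD1-nude mice bearing s.c. NCI-H292 tumours (cells in 50% Matrigel/50% PBS, left flank), randomized at mean 0.2 cm³, n=5/group. Body weight monitored; treatment period ended day 16.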

[7] = tested on: NCI-H1993; assay: Induction of apoptosis in human NCI-H1993 cells assessed as fold induction of capsase-3/7 activity measured after 24 to 48 hrs in presence of gemcitabine by caspase-glo 3/7 assay; format: functional; details: time 24-48 hrs
[8] = Effect on total S6 protein expression in human HCC70 cells at 1 umol/L measured after 3 to 24 hrs in presence of lapatinib by Western blot analysis; format: toxicity, cell-based; details: hcc70, 1 µM, time 3-24 hrs, dose 1 µmol/L
Outline: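 HCC70 cells at ~70% confluence were exposed to 1 µmol/L MK-2206, 10 µmol/L lapatinib, or both for 0, 3, 6, 12 or 24 h. Cells were lysed in Tris-HCl pH 7.5/NaCl/1% Triton X-100 with protease and phosphatase inhibitors. Lysates were run on SDS-PAGE and immunoblotted.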

[9] = tested on: NCI-H460; assay: Synergistic antiproliferative activity against human NCI-H460 cells assessed as combination index at ED50 measured after 72 hrs in presence of erlotinib by celltiter-glo assay; format: functional
[10] = tested on: NCI-H1703; assay: Induction of apoptosis in human NCI-H1703 cells assessed as fold induction of capsase-3/7 activity measured after 24 to 48 hrs in presence of carboplatin by caspase-glo 3/7 assay; format: functional; details: time 24-48 hrs
[11] = tested on: HCC1954; assay: Synergistic antiproliferative activity against human HCC1954 cells assessed as combination index at ED50 measured after 72 hrs in presence of lapatinib by celltiter-glo assay; format: functional; outline: as §1
[12] = tested on: PC-3; assay: Antitumor activity against human PC-3 cells xenografted in CD1 nude mouse assessed as tumor growth inhibition at 120 mg/kg, po administered 3 times per week for 2 weeks starting 24 hrs post docetaxel treatment and measured during compound dosing by caliper method; format: functional, organism-based
Outline: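 Male CD1-nude mice received s.c. PC-3 cells and were treated from day 25 after implant, at 0.2 cm³, n = 5. Docetaxel (0.73% ethanol in saline) was given at 5 mg/kg i.v. on day 0. MK-2206 (30% Captisol) was given at 120 mg/kg po on days 1, 3, 5, 8, 10, 12. Caliper volume twice weekly.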

[13] = tested on: HCC70; assay: Synergistic antiproliferative activity against human HCC70 cells assessed as combination index at ED90 measured after 72 hrs in presence of lapatinib by celltiter-glo assay; format: functional; outline: as §1
[14] = tested on: MDA-MB-453; assay: Synergistic antiproliferative activity against human MDA-MB-453 cells assessed as combination index at ED90 measured after 72 hrs in presence of docetaxel by celltiter-glo assay; format: functional; outline: as §1
[15] = tested on: HCC1954; assay: Antiproliferative activity against human HCC1954 cells assessed as reduction in cell proliferation measured after 72 hrs by celltiter-glo assay; format: functional, cell-based; details: HCC1954, 72 h
Outline: (§2)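 Cells in RPMI 1640 with 10% heat-inactivated FBS at 37°C and 5% CO₂ were seeded at 2 to 3 × 10³ per well. […] Growth was read as cellular ATP by CellTiter-Glo.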

[16] = tested on: UMC-11; assay: Synergistic antiproliferative activity against human UMC-11 cells assessed as combination index at ED25 to ED90 measured after 72 hrs in presence of gemcitabine by celltiter-glo assay; format: functional
[17] = tested on: A2780; assay: Synergistic antiproliferative activity against human A2780 cells assessed as combination index at ED90 measured after 72 hrs in presence of gemcitabine by celltiter-glo assay; format: functional
Outline: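 Cells were seeded at 2–3 × 10³ per well in RPMI 1640 with 10% FBS. At 24 h, MK-2206 and the partner drug were added simultaneously at constant concentration ratios spanning each agent's IC₅₀, for 72 h. Growth was read as cellular ATP by CellTiter-Glo. CI was taken from median-effect plots of each agent alone and in combination (Chou–Talalay), at ED₅₀, ED₇₅ and ED₉₀.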

[18] = tested on: NCI-H292; assay: Synergistic antiproliferative activity against human NCI-H292 cells assessed as combination index at ED75 measured after 72 hrs in presence of erlotinib by celltiter-glo assay; format: functional
[19] = tested on: HCC827; assay: Synergistic antiproliferative activity against human HCC827 cells assessed as combination index at ED75 measured after 72 hrs in presence of erlotinib by celltiter-glo assay; format: functional; outline: as §1
[20] = tested on: NCI-H1993; assay: Induction of apoptosis in human NCI-H1993 cells assessed as fold induction of capsase-3/7 activity measured after 24 to 48 hrs in presence of carboplatin by caspase-glo 3/7 assay; format: functional; details: time 24-48 hrs
[21] = tested on: SK-OV-3; assay: Antiproliferative activity against human SK-OV-3 cells assessed as reduction in cell proliferation measured after 72 hrs by celltiter-glo assay; format: functional, cell-based; details: SK-OV-3, 72 h; outline: as §2
[22] = tested on: SK-OV-3; assay: Synergistic antiproliferative activity against human SK-OV-3 cells assessed as combination index at ED90 measured after 96 hrs in presence of lapatinib by celltiter-glo assay; format: functional

Sequence of RAC-alpha serine/threonine-protein kinase (Homo sapiens) (P31749 whole entry): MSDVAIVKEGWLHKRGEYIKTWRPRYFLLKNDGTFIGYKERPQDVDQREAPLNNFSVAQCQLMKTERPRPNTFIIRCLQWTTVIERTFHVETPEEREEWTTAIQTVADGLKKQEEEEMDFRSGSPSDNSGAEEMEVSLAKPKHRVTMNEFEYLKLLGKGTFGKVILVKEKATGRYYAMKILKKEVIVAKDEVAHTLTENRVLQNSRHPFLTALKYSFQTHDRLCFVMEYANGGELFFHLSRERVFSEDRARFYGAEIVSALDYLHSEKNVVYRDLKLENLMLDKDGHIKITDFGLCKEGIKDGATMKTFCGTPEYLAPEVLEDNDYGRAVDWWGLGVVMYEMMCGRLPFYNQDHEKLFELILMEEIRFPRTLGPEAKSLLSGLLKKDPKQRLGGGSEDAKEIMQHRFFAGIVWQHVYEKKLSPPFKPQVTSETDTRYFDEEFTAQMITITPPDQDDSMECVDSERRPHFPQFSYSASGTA

Cl.NC1(c2ccc(-c3nc4ccn5c(=O)[nH]nc5c4cc3-c3ccccc3)cc2)CCC1
Activity [1]: Active
CI75 [2]: 0.18
CI75 [3]: 0.18
CI50 [4]: 0.7
inhibition [5]: Active
Activity [6]: Non-Toxic
fold change (FC) [7]: 1.2
Activity [8]: Toxic
CI50 [9]: 0.34
fold change (FC) [10]: 1.3
CI50 [11]: 0.18
TGI [12]: Active
CI90 [13]: 0.2
CI90 [14]: 0.3
IC50 [15]: 2.9 µM
CI [16]: 0.53
CI90 [17]: 0.39
CI75 [18]: 0.31
CI75 [19]: 0.18
fold change (FC) [20]: 1.2
IC50 [21]: 5.1 µM
CI90 [22]: 0.18
